Experiments:
[1] = test system: H1155 cells; experiment: apoptosis by cleaved caspase 3/7 and PARP1; assay type: cell-based; details: for apoptosis, single drug: single drug treatment
[2] = test system: multiple cell lines (H650, H1155, H23); experiment: relative cell counts after treatment with selective inhibitors; assay type: cell-based; details: 72 h
Method in brief: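 Cells were treated 72 h with test inhibitors at 1.5 μM (20 μM for FMK and SL0101), diluted from 10 mM DMSO stocks in complete RPMI. Viable cells were counted in triplicate by trypan blue exclusion on a hemocytometer. Data are biological triplicates each in technical triplicate, reported as median ± SD relative counts.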

[3] = test system: H1155 cells; experiment: cell viability, combination of inhibitors with paclitaxel; assay type: cell-based
[4] = target: mTOR (Homo sapiens, UniProt P42345); experiment: in vitro kinase assay; assay type: biochemical; details: at 1.5 μM
[5] = target: FER (Homo sapiens, UniProt P16591); experiment: in vitro kinase assay; assay type: biochemical
Sequence of FER (P16591 whole entry): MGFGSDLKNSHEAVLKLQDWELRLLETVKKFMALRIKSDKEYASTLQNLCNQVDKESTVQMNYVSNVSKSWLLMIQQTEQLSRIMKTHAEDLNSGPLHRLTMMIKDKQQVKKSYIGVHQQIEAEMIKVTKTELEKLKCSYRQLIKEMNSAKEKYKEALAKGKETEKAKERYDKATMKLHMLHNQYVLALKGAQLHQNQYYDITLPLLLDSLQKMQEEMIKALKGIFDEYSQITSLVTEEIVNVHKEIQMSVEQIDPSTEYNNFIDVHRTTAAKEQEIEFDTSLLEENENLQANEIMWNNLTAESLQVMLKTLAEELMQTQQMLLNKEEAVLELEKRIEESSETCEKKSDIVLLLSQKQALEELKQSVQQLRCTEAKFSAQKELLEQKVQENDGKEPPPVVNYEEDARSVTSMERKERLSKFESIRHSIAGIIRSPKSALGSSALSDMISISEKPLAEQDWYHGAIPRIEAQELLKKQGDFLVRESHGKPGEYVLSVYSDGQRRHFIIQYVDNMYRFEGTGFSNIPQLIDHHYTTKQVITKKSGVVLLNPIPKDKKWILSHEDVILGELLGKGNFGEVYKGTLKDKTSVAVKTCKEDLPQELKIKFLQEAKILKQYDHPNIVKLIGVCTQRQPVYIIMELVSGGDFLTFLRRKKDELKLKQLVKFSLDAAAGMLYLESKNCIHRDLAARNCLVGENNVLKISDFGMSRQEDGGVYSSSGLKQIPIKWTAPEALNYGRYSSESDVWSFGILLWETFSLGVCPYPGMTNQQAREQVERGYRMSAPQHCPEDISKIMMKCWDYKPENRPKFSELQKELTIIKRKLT

[6] = test system: NSCLC cell lines (KRAS-mutant H650, H1155 and H23 cells); experiment: phenotypic drug screen, cell viability; assay type: cell-based; details: 72 h, 2.5 μM; ALK-negative lines
Method in brief: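 Phenotypic screen: 240 compounds were tested across 20 NSCLC cell lines, seeded 1000 cells/well in 384-well plates and treated 24 h later. Compounds were diluted from 10 mM DMSO stocks in complete RPMI to final 0.5 μM and 2.5 μM for 72 h in biological duplicate. Viability was read by CellTiter-Glo luminescence and profiles were grouped by unsupervised hierarchical clustering.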

[7] = test system: ALK-negative NSCLC cell lines (most sensitive cells); experiment: CellTiter-Glo cell viability, dose-response curves; assay type: cell-based
[8] = test system: PDX tumor models with high pFAK1 staining (PDX1, PDX2, PDX3); experiment: ex vivo soft-agar 3D clonogenic assay, combination with paclitaxel; assay type: cell-based; details: particularly at low drug concentrations
[9] = test system: phosphorylation of YB1 at S102; experiment: Immunoblot, YB1 phosphorylation; assay type: cell-based; details: 3 h treatment
Method in brief: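 YB1 phosphorylation was read by immunoblot after 3 h treatment: FMK 20 μM, OSI-906 1.5 μM, PF-573228 1.5 μM. Lysis was in NP40/Tris pH 7.5/glycerol/MgCl₂/NaCl buffer with phosphatase and protease inhibitors. Detection used HRP-conjugated anti-rabbit or anti-mouse secondaries.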

[10] = test system: FAK1 and RSK1/2; experiment: c-ceritinib pulldown competition with free ceritinib; assay type: binding; details: 20 μM unmodified ceritinib, H650 cell lysate
[11] = test system: RSK1/2 S380/S386 autophosphorylation in H23 cells; experiment: Western blot, RSK1/2 autophosphorylation; assay type: cell-based; details: 3 h
Method in brief: (§1)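 H23 cells were treated for 3 h with test compounds: FMK at 20 μM, OSI-906 and PF-573228 at 1.5 μM. Target phosphorylation and downstream signals were read by western blot with HRP-conjugated secondary antibodies; n = 3.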

[12] = test system: ERK1/2; experiment: in vitro kinase assay; assay type: biochemical; details: at 1.5 μM
[13] = test system: autophosphorylation of FAK1 in H23 cells; experiment: Western blot, FAK1 autophosphorylation; assay type: cell-based; details: 3 h
Method in brief: as §1

[14] = test system: H460 cells; experiment: cell viability, combination with paclitaxel; assay type: cell-based
[15] = test system: NSCLC cells; experiment: cell cycle analysis by flow cytometry; assay type: cell-based
Method in brief: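 Cell cycle: after incubation, cells were harvested, fixed in 70% cold ethanol and held at −20°C. They were then washed in PBS and stained with 1 μg/mL DAPI in 0.1% Triton X-100/PBS. DNA content was measured by flow cytometry and cell-cycle phases were modelled from the histograms.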

[16] = test system: NRAS-mutant H1299 LCLC cells; experiment: cell viability, combination with paclitaxel; assay type: cell-based
[17] = test system: ERK phosphorylation in H23 cells; experiment: Western blot, ERK phosphorylation; assay type: cell-based; details: 3 h
Method in brief: as §1

[18] = test system: phosphorylation of RPS6 at S235/236; experiment: Immunoblot, RPS6 phosphorylation; assay type: cell-based
[19] = target: RSK1/2 C-terminal kinase domain (CTKD); experiment: cross-competition pulldown with NTKD or CTKD inhibitors; assay type: binding; details: H650 lysate ± 20 μM BI-D1870 or FMK
[20] = test system: AKT phosphorylation in H23 cells; experiment: Western blot, AKT phosphorylation; assay type: cell-based; details: 3 h
Method in brief: as §1

[21] = patient plasma; cited from earlier work
[22] = test system: H650 and H1155 cells; experiment: cell viability, combination with paclitaxel; assay type: cell-based; details: 72 h
Method in brief: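 Cells were plated at 1000 cells/well in 384-well format and dosed 24 h later with test compound alone or with the partner agent, each diluted in culture medium. After 72 h, viability was read by CellTiter-Glo luminescence (n = 3). Dose-response curves were fitted, and combination effects were scored by the Bliss model or by the Chou-Talalay combination index.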

[23] = target: AMPKα1 (Homo sapiens, UniProt Q13131); experiment: in vitro kinase assay; assay type: biochemical
Sequence of AMPKα1 (Q13131 whole entry): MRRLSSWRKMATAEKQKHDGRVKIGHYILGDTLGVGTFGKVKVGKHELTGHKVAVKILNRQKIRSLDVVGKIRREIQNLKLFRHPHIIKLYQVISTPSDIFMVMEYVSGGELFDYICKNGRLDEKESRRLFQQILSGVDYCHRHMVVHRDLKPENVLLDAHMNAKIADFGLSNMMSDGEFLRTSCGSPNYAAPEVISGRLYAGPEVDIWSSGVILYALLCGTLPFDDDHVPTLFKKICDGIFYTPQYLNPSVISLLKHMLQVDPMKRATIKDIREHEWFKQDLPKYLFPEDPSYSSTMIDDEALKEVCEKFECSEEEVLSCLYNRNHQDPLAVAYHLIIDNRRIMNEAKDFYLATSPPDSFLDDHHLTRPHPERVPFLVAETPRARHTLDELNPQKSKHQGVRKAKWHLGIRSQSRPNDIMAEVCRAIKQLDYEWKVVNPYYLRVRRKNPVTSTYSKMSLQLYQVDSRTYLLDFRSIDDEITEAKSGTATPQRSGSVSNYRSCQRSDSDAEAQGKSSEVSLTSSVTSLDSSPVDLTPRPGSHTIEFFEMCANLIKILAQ
Sequence of AMPKα1 (Q9Y478 whole entry partner): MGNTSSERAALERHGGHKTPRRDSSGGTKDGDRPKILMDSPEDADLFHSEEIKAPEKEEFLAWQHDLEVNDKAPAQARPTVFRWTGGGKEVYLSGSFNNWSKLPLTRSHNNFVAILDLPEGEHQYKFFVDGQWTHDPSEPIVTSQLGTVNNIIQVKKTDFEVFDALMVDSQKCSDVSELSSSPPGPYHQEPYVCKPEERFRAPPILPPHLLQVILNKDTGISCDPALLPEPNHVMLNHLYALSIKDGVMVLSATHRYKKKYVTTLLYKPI
Sequence of AMPKα1 (P54619 whole entry partner): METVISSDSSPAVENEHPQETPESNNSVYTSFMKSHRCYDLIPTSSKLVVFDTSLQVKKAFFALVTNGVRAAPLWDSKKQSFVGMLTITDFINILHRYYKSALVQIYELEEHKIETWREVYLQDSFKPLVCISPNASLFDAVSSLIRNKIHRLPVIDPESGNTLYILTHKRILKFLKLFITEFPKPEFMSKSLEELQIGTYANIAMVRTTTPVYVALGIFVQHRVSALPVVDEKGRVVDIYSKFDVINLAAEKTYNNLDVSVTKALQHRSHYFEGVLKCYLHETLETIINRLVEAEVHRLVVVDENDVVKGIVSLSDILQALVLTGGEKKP
Method in brief: (§2)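 Biochemical kinase IC50s were determined by two contract providers. One used a 10-dose 3-fold serial dilution from 20 μM and the other a 9-dose 3-fold dilution from 20 μM, each in technical duplicate. Reported values are the mean of the combined datasets.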

[24] = test system: H460 cells; experiment: clonogenic assay, combination with paclitaxel; assay type: cell-based; details: 7 days
[25] = target: ALK (Homo sapiens, UniProt Q9UM73); experiment: in vitro kinase assay; assay type: biochemical
Sequence of ALK (Q9UM73 19-1620): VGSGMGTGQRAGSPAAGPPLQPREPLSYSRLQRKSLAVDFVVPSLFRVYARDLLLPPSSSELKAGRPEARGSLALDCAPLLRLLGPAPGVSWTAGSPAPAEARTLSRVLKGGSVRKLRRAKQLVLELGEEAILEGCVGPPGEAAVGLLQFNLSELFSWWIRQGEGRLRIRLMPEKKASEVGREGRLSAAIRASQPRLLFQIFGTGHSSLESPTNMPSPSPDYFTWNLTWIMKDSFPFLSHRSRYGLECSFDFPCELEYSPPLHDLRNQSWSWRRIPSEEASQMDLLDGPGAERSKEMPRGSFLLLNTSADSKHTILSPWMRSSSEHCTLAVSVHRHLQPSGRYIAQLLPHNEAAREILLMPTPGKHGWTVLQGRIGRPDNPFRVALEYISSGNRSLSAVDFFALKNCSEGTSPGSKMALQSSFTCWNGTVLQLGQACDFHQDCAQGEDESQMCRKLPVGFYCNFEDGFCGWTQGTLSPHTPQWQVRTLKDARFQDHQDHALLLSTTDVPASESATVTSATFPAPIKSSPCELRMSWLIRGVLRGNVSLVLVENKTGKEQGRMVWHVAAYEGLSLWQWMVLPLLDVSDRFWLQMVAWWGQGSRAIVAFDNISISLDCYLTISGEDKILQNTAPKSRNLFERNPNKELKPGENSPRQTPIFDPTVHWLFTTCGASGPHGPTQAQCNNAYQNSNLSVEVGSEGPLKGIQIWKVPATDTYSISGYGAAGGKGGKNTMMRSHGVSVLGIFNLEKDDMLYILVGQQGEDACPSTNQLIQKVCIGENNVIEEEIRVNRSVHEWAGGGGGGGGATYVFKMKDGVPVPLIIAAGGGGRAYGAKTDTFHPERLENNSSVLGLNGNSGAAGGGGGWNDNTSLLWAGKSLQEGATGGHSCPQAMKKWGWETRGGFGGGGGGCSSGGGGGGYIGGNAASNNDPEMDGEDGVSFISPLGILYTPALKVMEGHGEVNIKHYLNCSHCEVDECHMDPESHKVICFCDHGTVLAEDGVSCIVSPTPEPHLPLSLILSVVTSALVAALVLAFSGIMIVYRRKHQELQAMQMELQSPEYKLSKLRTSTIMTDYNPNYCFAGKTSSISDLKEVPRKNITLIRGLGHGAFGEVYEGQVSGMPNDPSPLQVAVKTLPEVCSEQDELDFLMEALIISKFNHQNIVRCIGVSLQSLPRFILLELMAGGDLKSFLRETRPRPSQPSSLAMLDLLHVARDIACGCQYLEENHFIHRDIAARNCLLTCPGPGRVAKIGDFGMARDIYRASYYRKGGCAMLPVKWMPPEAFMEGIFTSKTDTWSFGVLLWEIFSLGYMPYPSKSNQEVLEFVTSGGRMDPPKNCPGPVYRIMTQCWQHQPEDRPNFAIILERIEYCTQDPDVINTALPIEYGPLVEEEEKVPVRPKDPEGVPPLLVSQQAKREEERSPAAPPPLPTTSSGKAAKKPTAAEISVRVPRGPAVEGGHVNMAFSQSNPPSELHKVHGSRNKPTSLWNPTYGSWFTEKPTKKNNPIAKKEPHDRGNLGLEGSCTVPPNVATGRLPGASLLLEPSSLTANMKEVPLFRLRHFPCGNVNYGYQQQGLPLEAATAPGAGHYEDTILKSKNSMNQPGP
Method in brief: as §2

[26] = target: EML4-ALK (Homo sapiens, UniProt Q9HC35+Q9UM73); experiment: c-ceritinib pulldown; assay type: binding; details: immobilized compound, cell lysate

## CC(=O)O[C@H]1C(=O)[C@@]2(C)[C@H]([C@H](OC(=O)c3ccccc3)[C@]3(O)C[C@H](OC(=O)[C@H](O)[C@@H](NC(=O)c4ccccc4)c4ccccc4)C(C)=C1C3(C)C)[C@]1(OC(C)=O)CO[C@@H]1C[C@@H]2O [paclitaxel]
[1]
  apoptosis, single drug: no effect

## CC(=O)O[C@@H]1[C@@H](OC(C)=O)[C@@H](O)[C@H](Oc2c(-c3ccc(O)cc3)oc3cc(O)cc(O)c3c2=O)O[C@H]1C [SL0101]
[2]; 20 μM
  effect on viability, single agent: little effect

## Cc1ccc(-c2c(C(=O)CF)n(CCCO)c3ncnc(N)c23)cc1 [FMK]
[2]; 20 μM
  effect on viability, single agent: little effect

## CNC(=O)c1ccccc1Nc1nc(Nc2ccc3c(c2OC)CCC[C@H](N2CCN(CCO)CC2)C3)ncc1Cl [CEP-37440]
[3]
  synergy with paclitaxel: strongly synergized

## C[C@]1(O)C[C@@H](c2nc(-c3ccc4ccc(-c5ccccc5)nc4c3)c3c(N)nccn32)C1 [OSI-906]
[2]; 1.5 μM
  effect on viability, single agent: little effect

## Cc1cc(Nc2ncc(Cl)c(Nc3ccccc3S(=O)(=O)C(C)C)n2)c(OC(C)C)cc1C1CCNCC1 [ceritinib, 5-Chloro-N2-(2-isopropoxy-5-methyl-4-(piperidin-4-yl)phenyl)-N4-(2-(isopropylsulfonyl)phenyl)pyrimidine-2,4-diamine]
[4]
  inhibition: not significantly inhibited
[5]
  IC50: 5 nM
[6]
  activity in viability screen: specific ALK-independent activity
[7]; 72 h, read-out: IC50, inhibition of viability
  IC50: 1000 to 2000 nM
[7]; read-out: Emax, viability
  viability at 4 µM: 0%
[8]
  synergy (Bliss), 3D ex vivo culture: pronounced synergy
[9]
  effect on YB1 S102 phosphorylation: inhibited
[10]
  competition from the affinity matrix: competed away
[11]
  effect on RSK1/2 S380/S386 autophosphorylation: inhibited
[12]
  inhibition: not significantly inhibited
[13]
  effect on autophosphorylation of FAK1: reduced
[14]
  synergy, CI values: highly synergistic
[15]
  cell cycle effect: G1 cell cycle arrest
[16]
  response to combination: strong response
[1]; ceritinib combined with paclitaxel
  apoptosis, combination: significant increase in apoptosis
[1]
  apoptosis, single drug: no effect
[17]
  effect on ERK phosphorylation: only minor effects
[18]
  effect on RPS6 S235/236 phosphorylation: inhibited
[19]
  kinase domain bound: binds to the CTKD
[20]
  effect on AKT phosphorylation: reduced
[21]
  clinical plasma concentrations: 1.4 to 2.3 µM
[22]
  synergy, Bliss model of independence: substantial synergy
[23]
  IC50: 2500 nM
[3]
  synergy with paclitaxel: pronounced synergy
[24]
  combination effect, clonogenic assay: pronounced combination effects

## CS(=O)(=O)c1cccc(CNc2nc(Nc3ccc4c(c3)CCC(=O)N4)ncc2C(F)(F)F)c1 [PF-573228]
[2]; 1.5 μM
  effect on viability, single agent: little effect

## Cc1cc(Nc2ncc(Cl)c(Nc3ccccc3S(=O)(=O)C(C)C)n2)c(OC(C)C)cc1C1CCN(CCCN)CC1 [c-ceritinib]
[25]
  ALK inhibition: Activity was confirmed
[26]
  binding of EML4-ALK: ability to bind

## c1cc(-c2cnn3cc(-c4ccc(OCCN5CCCCC5)cc4)cnc23)ccn1 [compound C]
[3]
  synergy with paclitaxel: did not synergize

## CN(C)C(=O)c1cc2cnc(Nc3ccc(N4CCNCC4)cn3)nc2n1C1CCCC1 [ribociclib]
[3]
  synergy with paclitaxel: did not exhibit synergy

Reference: paper PMC5909815 (Nature chemical biology, 2017)
